Cl transport mod – modulators of human KCC2 chloride dependent transport | Q9H2X9 | KCC2 cells, thallium flux FluoZin-2 fluorescence | B-score of Tl+ flux slope (higher = more flux/activation; lower = inhibition) at 10 µM | hit rate 2.2% among 190,000 | AID 1456;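 active means thallium flux slope and its plate-corrected score both differing from the plate sample mean at a set confidence after two filtering rounds, in either direction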;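 further: slope of fluorescence scaled to starting intensity during 10 to 20 s after thallium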
AI-2 QS modul – Vibrio harveyi AI-2 quorum sensing modulation | Vibrio harveyi JMH597 AI-2 luminescence/OD600 ratio, 9 h; hits give low values; strain lacks LuxN and CqsS sensors; 0 = neutral-control median | activity change, % at 7.5 µM | hit rate 0.4% among 300,000; in the data active means activity change below about -75%, passing the limit was not always enough; inconclusive means no clear call, values can overlap the other calls;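 further: luminescence divided by OD600 gain over 9 h not by final OD600 alone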
KCNQ1 inh – inhibitors of human KCNQ1 potassium channel. P51787. CHO-K1 KCNQ1, FluxOR thallium flux fluorescence; hits give high values. B-score at 10 µM. hit rate 1.3% among 310,000;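 active means compounds whose thallium flux B-score, printed positive for inhibition, exceeds three library SD while starting fluorescence stays within three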;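 further: channel opened by potassium depolarization with thallium stimulus after 20 min compound exposure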
KCNQ1 act – human KCNQ1 channel potentiation or activation | hit rate 0.35% among 310,000 | CHO-K1 KCNQ1, thallium flux FluxOR fluorescence; hits give high values | B-score at 10 µM | AID 2648;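 active means fluorescence ratio B-score, a plate-corrected score, at least three library SD, with initial intensity B-score within 5 SD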
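Test system: CHO-K1 cells stably expressing KCNQ1 / Medium: assay buffer / Also added: depolarizing K+/Tl+ stimulus, K2SO4 and Tl2SO4 each 12.5 mM in 5x stock / Incubation: 90 min dye loading and 20 min compound exposure, both at room temperature / Signal: thallium influx via FluxOR fluorescence, kinetic imaging / Evaluation: B score of baseline-normalized fluorescence ratio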
hERG rescue – hERG (human) protection from proarrhythmic block; Q12809; CHO-hERG, FluxOR thallium flux, dofetilide IC70 present; activation (rescue from dofetilide block), less the hit threshold, % at 10 µM; hit rate 0.51% among 310,000; AID 1511;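 active means activation above the mean of controls blocked by dofetilide plus 5 SD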;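 further: thallium influx through hERG after potassium depolarization seen as dye fluorescence rise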
Mot1-301 SUMO – SUMOylation pathway inhibition by Mot1-301 growth rescue | S. cerevisiae Mot1-301 growth rescue, ATP luminescence, 38.5C; percent above DMSO median, 100 means doubled | growth rescue, % at 18.8 µM | hit rate 1% among 320,000 | AID 2716;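 active means every valid replicate shows activation above 250% relative to neutral control wells; inactive means the rest, any valid replicate at or below 250%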;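 further: OY570 slx delta 5 strain wells were the positive control but not used for scaling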
* hit, by the source's call; i = inactive; ? = inconclusive; · = not tested or not shown; + = active, no number. Sampled rows, rich in hits. Any-hit rate of the full collection: about 4.2%.

SMILES | Cl transport mod | AI-2 QS modul | KCNQ1 inh | KCNQ1 act | hERG rescue | Mot1-301 SUMO
Cc1cccc(NC(=S)NNC(=O)c2sccc2C)c1 | 1.9 | 12 | i | i | -5 | -2
O=C(NC(=S)Nn1cnc2c(cnn2-c2ccccc2)c1=O)c1ccc(Cl)cc1 | -1.6 | 11 | i | i | -4 | -10
CNS(=O)(=O)c1ccc(C)cc1 | 0.41 | 38 | i | i | -4 | 11
CCOc1cccc(C(=O)Nc2ccccc2N2CCN(C(=O)C(C)C)CC2)c1 | · | 18 | i | i | -7 | 388
COc1cccc(/C=N/NC(=O)CN(C)S(=O)(=O)c2ccccc2)c1OC | · | · | · | · | · | -6
O=C(NCC1CCCO1)C(=O)N/N=C/c1cc(Cl)ccc1O (stereo not drawn) | 0.11 | -90* | i | i | -10 | -6
CCOC(=O)C(=O)NNc1ccc(F)cc1 | 0.71 | 6 | i | i | -7 | 413*
O=C(CC1SC(=Nc2ccccc2)N(CCc2ccccn2)C1=O)Nc1ccc(F)cc1 (stereo not drawn) | 0.72 | 16 | i | i | -15 | -2
CCn1c2ccc(F)cc2c2nnc(SCCN3CCCCC3)nc21 | · | 27 | i | i | -4 | 420
CN1C(=O)[C@H]2[C@@H](/C=C/c3ccccc3)N3C(=O)CN(Cc4ccccn4)C(=O)[C@@]3(C)[C@H]2C1=O | · | -1 | i | i | -9 | 402
C[C@H](CO)N1C[C@H](C)[C@@H](CN(C)S(=O)(=O)c2cccs2)Oc2ccc(NS(=O)(=O)c3ccccc3)cc2C1=O | · | · | · | · | · | -15
c1ccc(Nc2ncnc3sc4c(c23)CCC4)cc1 | -0.72 | 8 | i | i | 5.2* | -17
Cc1c(C(=O)Nc2cccc([N+](=O)[O-])c2)cnn1-c1ccccc1 | · | -17 | i | i | 7.0* | 6
C=CCNC(=O)c1c(CSc2ccc(F)cc2)noc1C(=O)NCCC | · | 26 | i | i | -4 | 1
Cc1[nH]n(-c2cccc3ccccc23)c(=O)c1/C=N/c1sc2c(c1C#N)CCC2 | 26* | 32 | i | 11* | 2 | -4
O=C(NC(=S)Nc1ccc(Br)cn1)c1cncc(Br)c1 | 0.8 | 10 | i | i | 0 | -2
Cc1ccc(S(=O)(=O)Oc2ccccc2/C=C2/SC(=O)NC2=O)cc1 | -3.1 | 46 | 9* | i | -11 | 37
C[C@@H]1CC=C[C@H]2[C@H]1C(=O)N(Cc1ccccc1)[C@H]2c1ccc(F)c(Br)c1 | -0.87 | -6 | 10* | i | -26 | ·
O=C(CSC(=S)N1CCCC1)NCC(=O)Nc1ccc(F)c(F)c1 | · | 33 | i | i | -10 | -22
Cc1ccc(Cn2ncc3c(N4CCN(c5ccccc5C)CC4)ncnc32)cc1 | 0.12 | 13 | i | i | -2 | 0
Cc1ccc(C)c(NC(=O)c2ccccc2C(=O)c2ccccc2)c1 | -0.25 | 22 | i | i | -12 | 715*
Cc1nc2ccc(S(=O)(=O)NCC(=O)NC(C)c3ccccc3)cc2s1 (stereo not drawn) | 0.28 | -97* | i | i | -5 | 13
COc1ccc(-c2cn3c(C)c(C(=O)N4CCN(c5ccccc5F)CC4)sc3n2)cc1 | · | 25 | i | i | -9 | 22
CCCCn1c(-c2csc(C(C)C)c2)n[nH]c1=S | 21* | 19 | i | i | 5.0* | 2
C/C(=N\NC(=O)c1ccc(-c2ccccc2)cc1)C1C(=O)c2ccccc2C1=O | 0.93 | 0 | 7* | i | -24 | 74
SMILES | Cl transport mod | AI-2 QS modul | KCNQ1 inh | KCNQ1 act | hERG rescue | Mot1-301 SUMO
CCOC(=O)c1c(NC(=S)Nc2ccccc2)sc2c1CCCCC2 | · | 31 | i | i | -4 | 5
COC(=O)c1cn(CC(=O)Nc2ccc(F)cc2)c2ccccc12 | · | 7 | i | i | 1 | -9
CCN(CC)C1CC(=O)N(c2cccc(C)c2)C1=O (stereo not drawn) | 1.2 | 26 | i | i | -12 | 285*
Cc1cc(C)c(S(=O)(=O)N2CCN(c3ccc([N+](=O)[O-])c(NCC4CCCO4)c3)CC2)c(C)c1 (stereo not drawn) | 1.4 | 15 | i | i | -7 | -13
Cc1cc(N/N=C2\CC(C)CC(C)(C)C2)nc2ccccc12 (stereo not drawn) | 1.1 | 7 | 14* | i | -24 | ·
COc1ccc(CNC(=O)COC(=O)c2ccccc2C(=O)c2ccccc2)cc1 | 0.38 | 13 | i | i | -15 | -7
Cc1ccnc2nc(C(=O)Nc3nnc(-c4ccc(Cl)cc4)o3)nn12 | 2.4 | 35 | i | i | -4 | -14
O=C(NNc1cccc(Cl)c1)c1cccnc1Cl | 0.65 | 1 | i | i | -6 | 344*
COc1ccc(-n2c(-c3ccccc3)c[n+]3c2CCC3)cc1 | -0.1 | 4 | i | i | -7 | 36
O=C(O)CNC(=S)N(Cc1ccccc1F)C1CCCCC1 | 0.036 | -1 | i | i | -1 | +
CCOC(=O)c1c(C)[nH]c(C)c1C(=O)CSc1nc2ccccc2c(=O)n1-c1ccc(Cl)cc1 | -0.51 | 16 | 6* | i | -9 | 1
CCn1nnc2cc(C(=O)Nc3cc(S(C)(=O)=O)ccc3Cl)ccc21 | · | 24 | i | 10* | -13 | -8
Cn1ncc(Cl)c1C(=O)N1CCC(Cc2ccccc2)CC1 | · | 5 | i | i | -11 | 10
Cc1ccc(/C=C/C(=O)c2ccc(C)cc2)cc1 | 0.57 | -21 | i | i | -6 | 5
CCCCOP(=O)(OCCCC)C(Nc1ccc(C(=O)OCC)cc1)c1ccncc1 (stereo not drawn) | · | -4 | 6* | i | -11 | 17
O=C(Nc1ccc(Cl)cc1)C(Cl)C(=O)c1ccccc1 (stereo not drawn) | · | ? | i | 10* | -12 | 78
CCCNC(=O)COC(=O)c1ccccc1OCc1ccc(Cl)cc1 | · | 14 | i | i | -8 | 6
COc1ccc(C(=O)O)c(OC)n1 | 0.28 | 10 | i | i | -9 | 313*
CC1CC(C)CN(S(=O)(=O)c2ccc3c(c2)oc(=O)n3CC(=O)N(C)Cc2ccccc2)C1 (stereo not drawn) | · | 88 | i | i | -2 | 333*
Cc1csc(N/N=C/c2ccc([N+](=O)[O-])cc2)n1 | · | 17 | i | 9* | 1 | -9
NC(=O)Nn1c(CCC(=O)O)ccc1-c1ccc(F)cc1 | · | 26 | i | i | -6 | 349*
CCCCCCCC(=O)N/N=C/c1ccc([N+](=O)[O-])o1 | -0.04 | -132* | i | i | -3 | -5

From PubChem BioAssay
